Several values for one entry are separate records, joined by “and”; a condition that tells them apart may be missing. Equal values may be shown once.
Tests used:
[1] = target: T1, Endothelin-1 receptor (Rattus norvegicus, UniProt P26684); assay: Binding affinity for endothelin A receptor by measuring its ability to displace [125I]ET1 from prolactin secreting rat pituitary cells(MMQ); assay type: cell-based, Pituitary gland cell
T1 sequence (P26684 whole entry): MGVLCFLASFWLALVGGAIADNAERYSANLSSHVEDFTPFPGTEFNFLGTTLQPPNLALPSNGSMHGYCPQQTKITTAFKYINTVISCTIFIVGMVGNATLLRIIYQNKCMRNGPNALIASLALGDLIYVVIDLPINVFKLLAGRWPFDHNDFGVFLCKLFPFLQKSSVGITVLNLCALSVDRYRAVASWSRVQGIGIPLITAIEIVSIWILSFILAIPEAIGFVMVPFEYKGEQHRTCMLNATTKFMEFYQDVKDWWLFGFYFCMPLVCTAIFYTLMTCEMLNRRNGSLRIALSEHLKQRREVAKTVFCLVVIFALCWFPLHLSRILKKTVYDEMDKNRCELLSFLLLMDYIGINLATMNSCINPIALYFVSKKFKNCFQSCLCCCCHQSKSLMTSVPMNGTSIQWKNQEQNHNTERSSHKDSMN

[2] = Pharmacokinetic profile-half life was evaluated in rats upon oral administration; assay type: ADME, organism-based; details: rat, in vivo
Method in brief: (§1)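 Male Sprague-Dawley rats, n = 4 per group, 10 mg/kg iv (jugular slow bolus) or oral gavage, 10 mg/mL in ethanol–propylene glycol–D5W (20:30:50) with 1 equiv NaOH. Tail-vein plasma taken 0.1 (iv only) to 12 h, assayed by HPLC after extraction. AUC by trapezoidal rule extrapolated to infinity; T1/2 from terminal rate constant; F as oral/iv AUC.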

[3] = target: T2, Endothelin receptor type B (Homo sapiens, UniProt P24530); assay: Tested for binding affinity for human Endothelin B receptor by measuring its ability to displace [125I]ET-3 from chinese hamster ovary cells(CHO); assay type: cell-based
T2 sequence (P24530 whole entry): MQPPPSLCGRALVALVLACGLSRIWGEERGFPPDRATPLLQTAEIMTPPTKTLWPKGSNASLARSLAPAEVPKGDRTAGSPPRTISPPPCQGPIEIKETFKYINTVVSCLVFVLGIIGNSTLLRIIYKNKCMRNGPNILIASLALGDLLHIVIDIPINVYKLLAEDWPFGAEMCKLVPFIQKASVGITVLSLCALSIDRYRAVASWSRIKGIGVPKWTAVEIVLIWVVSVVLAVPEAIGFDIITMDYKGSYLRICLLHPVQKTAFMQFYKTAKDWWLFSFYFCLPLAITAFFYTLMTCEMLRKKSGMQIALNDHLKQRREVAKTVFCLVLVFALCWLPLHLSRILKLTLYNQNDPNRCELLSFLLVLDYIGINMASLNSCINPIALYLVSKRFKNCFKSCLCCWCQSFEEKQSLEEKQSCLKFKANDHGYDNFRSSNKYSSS

[4] = target: T3, Endothelin-1 receptor (Homo sapiens, UniProt P25101); assay: Tested for binding affinity for human Endothelin A receptor by measuring its ability to displace [125I]ET1 from chinese hamster ovary cells(CHO); assay type: cell-based
T3 sequence (P25101 whole entry): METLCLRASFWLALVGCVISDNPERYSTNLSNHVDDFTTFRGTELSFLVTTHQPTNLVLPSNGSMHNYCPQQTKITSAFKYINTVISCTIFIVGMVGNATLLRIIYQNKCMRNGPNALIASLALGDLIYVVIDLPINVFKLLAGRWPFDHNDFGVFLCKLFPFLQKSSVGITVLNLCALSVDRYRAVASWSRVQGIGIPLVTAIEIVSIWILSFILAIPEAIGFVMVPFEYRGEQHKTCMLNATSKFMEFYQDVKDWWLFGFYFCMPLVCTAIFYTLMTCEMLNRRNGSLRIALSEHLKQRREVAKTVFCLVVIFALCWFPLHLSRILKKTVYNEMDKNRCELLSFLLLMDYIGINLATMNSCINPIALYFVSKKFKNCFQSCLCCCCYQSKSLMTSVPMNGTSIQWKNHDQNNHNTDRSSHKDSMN

[5] = Pharmacokinetic profile AUC was evaluated in rats; assay type: ADME, organism-based; parameters: concentration or dose not given beside the values; details: rat, in vivo; method in brief: as §1
[6] = Bioavailability in rat; assay type: ADME, organism-based; details: in vivo; method in brief: as §1
[7] = Pharmacokinetic profile-half life was evaluated in rats upon intravenous administration; assay type: ADME, organism-based; details: rat, in vivo; method in brief: as §1
[8] = Pharmacokinetic profile Cmax was evaluated in rats; assay type: ADME, organism-based; details: rat, in vivo; method in brief: as §1

SMILES | IC50 [1] | other results
CCCCN(CCCC)C(=O)CN1C[C@H](c2ccc3c(c2)OCO3)[C@@H](C(=O)O)[C@@H]1CCc1cccn1C | 2.5 nM | –
CCCCC[C@H]1[C@H](C(=O)O)[C@@H](c2ccc3c(c2)OCO3)CN1CC(=O)N(CCCC)CCCC | 2.5 nM | –
CCCCN(CCCC)C(=O)CN1C[C@H](c2ccc3c(c2)OCO3)[C@@H](C(=O)O)[C@@H]1CCC1CCOCC1 | 10 nM | –
CCCCN(CCCC)C(=O)CN1C[C@H](c2ccc3c(c2)OCO3)[C@@H](C(=O)O)[C@@H]1CCN1CCCCC1=O | 2 nM | –
CCCCN(CCCC)C(=O)CN1C[C@H](c2ccc3c(c2)OCO3)[C@@H](C(=O)O)[C@@H]1CCc1ccccn1 | 0.38 nM and 0.72 nM | half-life [2]: 8.8 h; IC50 [3]: 32000 nM; IC50 [4]: 0.29 nM; AUC [5]: 0.78 µg·h/mL; bioavailability [6]: 21.1%; half-life [7]: 2.8 h; Cmax [8]: 0.58 µg/mL
C/C=C\C(C)(C)C[C@H]1[C@H](C(=O)O)[C@@H](c2cc(OC)c3c(c2)OCO3)CN1CC(=O)N(CCCC)CCCC | 0.41 nM | half-life [2]: 3.94 h; IC50 [3]: 39700 nM; IC50 [4]: 0.29 nM; AUC [5]: 2.09 µg·h/mL; bioavailability [6]: 27.8%; half-life [7]: 1.5 h; Cmax [8]: 0.66 µg/mL
CCCCN(CCCC)C(=O)CN1C[C@H](c2ccc3c(c2)OCO3)[C@@H](C(=O)O)[C@@H]1CCN1CCCC1=O | 0.42 nM | IC50 [3]: 18000 nM; IC50 [4]: 0.17 nM; AUC [5]: 0.009 µg·h/mL; bioavailability [6]: 0.3%; half-life [7]: 1.4 h; Cmax [8]: 0.016 µg/mL
C=CCCC[C@H]1[C@H](C(=O)O)[C@@H](c2ccc3c(c2)OCO3)CN1CC(=O)N(CCCC)CCCC | 9.9 nM | –
CCCCN(CCCC)C(=O)CN1C[C@H](c2ccc3c(c2)OCO3)[C@@H](C(=O)O)[C@@H]1CCn1ccccc1=O | 2.2 nM | –
C/C=C(\C)CC[C@H]1[C@H](C(=O)O)[C@@H](c2ccc3c(c2)OCO3)CN1CC(=O)N(CCCC)CCCC | 3.3 nM | –
CCCCN(CCCC)C(=O)CN1C[C@H](c2ccc3c(c2)OCO3)[C@@H](C(=O)O)[C@@H]1CC(CCC)CCC | 6 nM | –
C/C=C/CC[C@H]1[C@H](C(=O)O)[C@@H](c2ccc3c(c2)OCO3)CN1CC(=O)N(CCCC)CCCC | 4.8 nM | –
CCCCN(CCCC)C(=O)CN1C[C@H](c2ccc3c(c2)OCO3)[C@@H](C(=O)O)[C@@H]1CC(C)(C)C1OCCO1 | 1.4 nM | –
CCCCN(CCCC)C(=O)CN1C[C@H](c2ccc3c(c2)OCO3)[C@@H](C(=O)O)[C@@H]1CCCCC(F)(F)F | 4 nM | –
CCCCN(CCCC)C(=O)CN1C[C@H](c2ccc3c(c2)OCO3)[C@@H](C(=O)O)[C@@H]1CC(C)CCC (some centres not stated) | 3 nM | –
CCCCN(CCCC)C(=O)CN1C[C@H](c2ccc3c(c2)OCO3)[C@@H](C(=O)O)[C@@H]1CCC(CC)CC | 22 nM | –
CCCCN(CCCC)C(=O)CN1C[C@H](c2ccc3c(c2)OCO3)[C@@H](C(=O)O)[C@@H]1CCC1OCCCO1 | 3.3 nM | –
CCCCN(CCCC)C(=O)CN1C[C@H](c2ccc3c(c2)OCO3)[C@@H](C(=O)O)[C@@H]1CCc1ccco1 | 2.7 nM | –
CCCCN(CCCC)C(=O)CN1C[C@H](c2ccc3c(c2)OCO3)[C@@H](C(=O)O)[C@@H]1CCc1nc(C)c(C)o1 | 1.05 nM | –
CCCCN(CCCC)C(=O)CN1C[C@H](c2ccc3c(c2)OCO3)[C@@H](C(=O)O)[C@@H]1CCC=C(C)C | 1.3 nM | –
CCCCN(CCCC)C(=O)CN1C[C@H](c2ccc3c(c2)OCO3)[C@@H](C(=O)O)[C@@H]1CCC1OC(C)C(C)O1 (some centres not stated) | 13 nM | –
CCCCN(CCCC)C(=O)CN1C[C@H](c2ccc3c(c2)OCO3)[C@@H](C(=O)O)[C@@H]1CCC1CCCCO1 (some centres not stated) | 1.8 nM | –
